Values after ≈ are worked out from the molar mass of the structure shown.
Tests used:
Plasmodium falciparum [1] = assay: Antiplasmodial activity against chloroquine-sensitive Plasmodium falciparum D6 after 72 hrs by LDH assay; assay type: functional, organism-based
Vero = assay: Cytotoxicity against african green monkey Vero cells up to 4.6 ug/mL after 48 hrs by neutral red assay; assay type: cell-based; details: chlorocebus sabaeus
Summary of the method: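 Vero cells were seeded at 25,000 cells/well and incubated for 24 h, then exposed to serially diluted samples for 48 h. Viable cells were counted by Neutral Red assay, with doxorubicin as positive control. IC50 was taken from dose-response curves.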

[2] = tested on: Mycobacterium tuberculosis; assay: Antimycobacterial activity against Mycobacterium tuberculosis H37Rv; assay type: functional, organism-based
Candida albicans = assay: Antifungal activity against Candida albicans ATCC 90028; assay type: functional, organism-based
Summary of the method: (§1)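 Broth microdilution per modified CLSI method; samples serially diluted in 20% DMSO/saline, tested in duplicate; inocula set by OD630 of suspensions in incubation broth; growth read at 630 nm before and after incubation; amphotericin B drug control.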

Cryptococcus neoformans = assay: Antifungal activity against Cryptococcus neoformans ATCC 90113; assay type: functional, organism-based; summary of the method: as §1
[3] = tested on: Mycobacterium intracellulare; assay: Antimycobacterial activity against Mycobacterium intracellular ATCC 23068; assay type: functional, organism-based
Summary of the method: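 Modified Franzblau method; samples serially diluted in 20% DMSO/saline, tested in duplicate; inoculum set by OD630; fluorescence read at 544ex/590em before and after incubation; ciprofloxacin drug control.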

Plasmodium falciparum [4] = assay: Antiplasmodial activity against chloroquine-resistant Plasmodium falciparum W2 after 72 hrs by LDH assay; assay type: functional, organism-based
[5] = Antineuroinflammatory activity in LPS-stimulated rat neonatal microglia assessed as inhibition of PMA-induced superoxide anion production preincubated 15 mins prior to PMA challenge measured after 70 mins; assay type: functional, cell-based
[6] = Antineuroinflammatory activity in LPS-stimulated rat neonatal microglia assessed as inhibition of PMA-induced TXB2 production preincubated 15 mins prior to PMA challenge measured after 70 mins; assay type: functional, cell-based
[7] = Antineuroinflammatory activity in LPS-stimulated rat neonatal microglia assessed as drug level causing 50% PMA-induced LDH release preincubated 15 mins prior to PMA challenge measured after 70 mins; assay type: functional
Summary of the method: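 Neonatal rat microglia (2 × 10^5/well) primed with E. coli LPS 0.3 ng/mL for 17 h at 35.9 °C, washed with HBSS, given compound (0.01–10 μM) or DMSO 15 min, then PMA 1 μM; LDH read spectrophotometrically after 70 min; LDH50 relative to Triton X-100 (0.1%) release; duplicates.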

[8] = Plasmodium falciparum, D6, 72 h, read-out: IC50
[9] = Plasmodium falciparum, W2, 72 h, read-out: IC50

Structure (SMILES) | IC50 (Plasmodium falciparum [1]; [8]) | Activity (Vero) | MIC [2] | IC50 (Candida albicans) | IC50 (Cryptococcus neoformans) | IC50 [3] | IC50 (Plasmodium falciparum [1]) | IC50 (Plasmodium falciparum [4]) | IC50 (Plasmodium falciparum [4]; [9]) | IC50 [5] | IC50 [6] | Activity [7]
CC[C@@]1(O)CCCN2[C@@H](CC1)C[C@]13CN4CCCC/C=C\CC[C@](O)(C=C(c5nccc6c5[nH]c5c(O)cccc56)[C@@H]1CC4)[C@H]23 | 0.077 µg/mL (≈ 0.126 µM) | Non-toxic | 1.9 µg/mL (≈ 3.11 µM) | 2.5 µg/mL (≈ 4.09 µM) | 6 µg/mL (≈ 9.82 µM) | 0.25 µg/mL (≈ 0.409 µM) | – | – | – | – | – | –
Oc1cccc2c1[nH]c1c(C3=C[C@@]4(O)CC/C=C\CCCCN5CC[C@@H]3[C@]3(C[C@@H]6CC[C@H](O)CCCN6[C@H]34)C5)nccc12 | – | Non-toxic | 1.7 µg/mL (≈ 2.92 µM) | 15 µg/mL (≈ 25.7 µM) | 10 µg/mL (≈ 17.2 µM) | 1.5 µg/mL (≈ 2.57 µM) | Not Active | Not Active | – | – | – | –
COC(=O)CCCCn1c2ccccc2c2ccnc(C3=C[C@@]4(O)CC/C=C\CCCCN5CC[C@@H]3[C@]3(C[C@@H]6/C=C\C(=O)CCCN6[C@H]34)C5)c21 | 2 µg/mL (≈ 2.95 µM) | Non-toxic | – | > 20 µg/mL | 15 µg/mL (≈ 22.2 µM) | 20 µg/mL (≈ 29.5 µM) | – | – | 2 µg/mL (≈ 2.95 µM) | – | – | –
O=C1CC[C@H]2C[C@]34CN5CCCC/C=C\CC[C@](O)(C=C(c6nccc7c6[nH]c6c(O)cccc67)[C@@H]3CC5)[C@@H]4N2CC/C1=C/c1ccc(F)cc1 | – | Non-toxic | – | > 20 µg/mL | > 20 µg/mL | > 20 µg/mL | Not Active | Not Active | – | – | – | –
COc1ccc(/C=C2/CCN3[C@@H](CCC2=O)C[C@]24CN5CCCC/C=C\CC[C@](O)(C=C(c6nccc7c6[nH]c6c(O)cccc67)[C@@H]2CC5)[C@H]34)cc1OC | – | Non-toxic | > 64 µg/mL | > 20 µg/mL | > 20 µg/mL | > 20 µg/mL | Not Active | Not Active | – | – | – | –
O=C1CC[C@H]2C[C@]34CN5CCCC/C=C\CC[C@](O)(C=C(c6nccc7c6[nH]c6c(O)cccc67)[C@@H]3CC5)[C@@H]4N2CC/C1=C/c1c(Cl)cccc1Cl | – | Non-toxic | > 64 µg/mL | > 20 µg/mL | > 20 µg/mL | > 20 µg/mL | Not Active | Not Active | – | – | – | –
CC(=O)Oc1cccc2c1[nH]c1c(C3=C/C4=C/C/C=C\CCCCN5CC[C@@H]3[C@]3(C[C@@H]6/C=C\CCCCN6[C@@H]43)C5)nccc12 | 2.5 µg/mL (≈ 4.25 µM) | – | > 64 µg/mL | > 20 µg/mL | > 20 µg/mL | 10 µg/mL (≈ 17 µM) | – | – | 3.8 µg/mL (≈ 6.45 µM) | – | – | –
COc1ccc(/C=C2/CCN3[C@@H](CCC2=O)C[C@]24CN5CCCC/C=C\CC[C@](O)(C=C(c6nccc7c6[nH]c6c(O)cccc67)[C@@H]2CC5)[C@H]34)cc1 | – | Non-toxic | > 64 µg/mL | > 20 µg/mL | > 20 µg/mL | > 20 µg/mL | Not Active | Not Active | – | – | – | –
N/N=C1/CCCN2[C@@H](CC1)C[C@]13CN4CCCC/C=C\CC[C@](O)(C=C(c5nccc6c5[nH]c5c(O)cccc56)[C@@H]1CC4)[C@H]23 | – | Non-toxic | 1.9 µg/mL (≈ 3.19 µM) | > 20 µg/mL | 1 µg/mL (≈ 1.68 µM) | 0.09 µg/mL (≈ 0.151 µM) | – | – | 0.038 µg/mL (≈ 0.0639 µM) | – | – | –
O=C1CC[C@H]2C[C@]34CN5CCCC/C=C\CC[C@](O)(C=C(c6nccc7c6[nH]c6c(O)cccc67)[C@@H]3CC5)[C@@H]4N2CC/C1=C/c1ccc([N+](=O)[O-])cc1 | – | Non-toxic | > 64 µg/mL | > 20 µg/mL | > 20 µg/mL | > 20 µg/mL | Not Active | Not Active | – | – | – | –
CCCCCCCCCCCCn1c2ccccc2c2ccnc(C3=C[C@@]4(O)CC/C=C\CCCCN5CC[C@@H]3[C@]3(C[C@@H]6/C=C\CCCCN6[C@H]34)C5)c21 | – | Non-toxic | – | > 20 µg/mL | > 20 µg/mL | > 20 µg/mL | Not Active | Not Active | – | – | – | –
COc1cccc(/C=C2/CCN3[C@@H](CCC2=O)C[C@]24CN5CCCC/C=C\CC[C@](O)(C=C(c6nccc7c6[nH]c6c(O)cccc67)[C@@H]2CC5)[C@H]34)c1 | – | Non-toxic | > 64 µg/mL | > 20 µg/mL | > 20 µg/mL | > 20 µg/mL | Not Active | Not Active | – | – | – | –
O=C1CC[C@H]2C[C@]34CN5CCCC/C=C\CC[C@](O)(C=C(c6nccc7c6[nH]c6c(O)cccc67)[C@@H]3CC5)[C@@H]4N2CC/C1=C/c1ccc(Br)cc1 | – | Non-toxic | > 64 µg/mL | > 20 µg/mL | > 20 µg/mL | > 20 µg/mL | Not Active | Not Active | – | – | – | –
[O-][N+]12CCCC/C=C\CC[C@]3(O)C=C(c4nccc5c4[nH]c4ccccc45)[C@H](CC1)[C@]1(C[C@@H]4/C=C\CCCC[N@+]4([O-])[C@H]13)C2 | – | Non-toxic | – | > 20 µg/mL | > 20 µg/mL | 10 µg/mL (≈ 17.2 µM) | – | – | – | – | – | –
O=[N+]([O-])c1cccc2c1[nH]c1c(C3=C[C@@]4(O)CC/C=C\CCCCN5CC[C@@H]3[C@]3(C[C@@H]6/C=C\CCCCN6[C@H]34)C5)nccc12 [8-NITROMANZAMINE A] | 0.31 µg/mL (≈ 0.522 µM) | Non-toxic | – | > 20 µg/mL | 4 µg/mL (≈ 6.74 µM) | 0.25 µg/mL (≈ 0.421 µM) | – | – | 0.41 µg/mL (≈ 0.691 µM) | – | – | –
O[C@]12C=C(c3nccc4c3[nH]c3ccccc34)[C@@H]3CCN(CCCC/C=C\CC1)C[C@@]31C[C@@H]3CCCCCCN3[C@H]12 [32,33-DIHYDROMANZAMINE A] | – | – | 66 µg/mL (≈ 120 µM) | 9.5 µg/mL (≈ 17.2 µM) | 1.5 µg/mL (≈ 2.72 µM) | 0.6 µg/mL (≈ 1.09 µM) | – | – | 1.8 µg/mL (≈ 3.27 µM) | – | – | –
C[C@@H]1[C@H](O)[C@@H](C)/C=C/C=C/C=C/C=C/C=C/C=C/C=C/[C@H](O[C@@H]2O[C@H](C)[C@@H](O)[C@H](N)[C@@H]2O)C[C@@H]2O[C@](O)(C[C@@H](O)C[C@@H](O)[C@H](O)CC[C@@H](O)C[C@@H](O)CC(=O)O[C@H]1C)C[C@H](O)[C@H]2C(=O)O [AMPHOTERICIN B] | – | – | – | 0.2 µg/mL (≈ 0.216 µM) | – | – | – | – | – | – | – | –
C1=C(c2nccc3c2[nH]c2ccccc23)[C@@H]2CCN3CCCC/C=C\C/C=C/1[C@@H]1N4CCCC/C=C\[C@H]4C[C@@]12C3 [DEHYDROMANZAMINE A] | 0.12 µg/mL (≈ 0.226 µM) | – | 46 µg/mL (≈ 86.7 µM) | 9.5 µg/mL (≈ 17.9 µM) | 4.5 µg/mL (≈ 8.48 µM) | 0.4 µg/mL (≈ 0.754 µM) | – | – | 2.2 µg/mL (≈ 4.14 µM) | – | – | –
O=CC1=C[C@@]2(O)CC/C=C\CCCCN3CC[C@@H]1[C@]1(C[C@@H]4/C=C\CCCCN4[C@H]12)C3 [IRCINAL] | – | – | – | – | – | – | – | – | – | > 10000 nM | 330 nM | 4.6 µM
O=C1CCCN2[C@@H](CC1)C[C@]13CN4CCCC/C=C\CC[C@](O)(C=C(c5nccc6c5[nH]c5c(O)cccc56)C1CC4)[C@H]23 (some centres not stated) [MANZAMINE F] | – | – | – | 15 µg/mL (≈ 25.8 µM) | – | – | – | – | – | – | – | –
CO[C@H]1/C=C/O[C@@]2(C)Oc3c(C)c(O)c4c(O)c(c(/C=N/N5CCN(C)CC5)c(O)c4c3C2=O)NC(=O)/C(C)=C\C=C\[C@H](C)[C@H](O)[C@@H](C)[C@@H](O)[C@@H](C)[C@H](OC(C)=O)[C@@H]1C [RIFAMPIN] | – | – | 0.09 µg/mL (≈ 0.109 µM) | – | – | – | – | – | – | – | – | –
